Measured values taken from ChEMBL document CHEMBL4138188, “Eurycomalactone Inhibits Expression of Endothelial Adhesion Molecules at a Post-Transcriptional Level” (J Nat Prod, 2017).
Active and inactive are the calls of the source. The calls are words filed in the database; no cut-off is given here.

Assays:
[1] = species on record: Homo sapiens; test: (§1) Inhibition of NF-kappaB in HUVECtert assessed as reduction in TNFalpha-induced ICAM-1 expression level pretreated for 30 mins followed by TNFalpha stimulation measured after 18 hrs by flow cytometry
Summary of the method: (§2)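 FITC-antibody surface staining, flow cytometry; expression relative to TNFα-stimulated control. Parthenolide 10 μM as positive control; means ± SD, n = 3, one-way ANOVA/Dunnett versus vehicle.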

[2] = as §1; design: species or system Homo sapiens; summary of the method: as §2
[3] = species on record: Homo sapiens; test: Inhibition of NF-kappaB in HUVECtert assessed as reduction in TNFalpha-induced VCAM-1 mRNA expression level at 0.5 uM pretreated for 30 mins followed by TNFalpha stimulation measured after 4 hrs by qRT-PCR analysis
[4] = species on record: Homo sapiens; test: Reduction in survivin level in HUVECtert at 2 uM measured up to 480 mins by Western blot analysis; assay type: functional
Summary of the method: (§3)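 HUVECtert treated with 1 μM cycloheximide, 2 μM agent, vehicle, or left untreated for a time course; cyclin D1 or survivin by Western blot, actin loading control; means ± SD of three blots, one-way ANOVA/Dunnett versus untreated.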

[5] = target: T1, NF-kappa-B inhibitor alpha (Homo sapiens) (UniProt P25963); test: Inhibition of IkappaBalpha degradation in TNFalpha-stimulated HUVECtert at 2 uM pretreated for 30 mins followed by TNFalpha stimulation measured after 5 to 15 mins by Western blot analysis
T1 sequence (whole entry): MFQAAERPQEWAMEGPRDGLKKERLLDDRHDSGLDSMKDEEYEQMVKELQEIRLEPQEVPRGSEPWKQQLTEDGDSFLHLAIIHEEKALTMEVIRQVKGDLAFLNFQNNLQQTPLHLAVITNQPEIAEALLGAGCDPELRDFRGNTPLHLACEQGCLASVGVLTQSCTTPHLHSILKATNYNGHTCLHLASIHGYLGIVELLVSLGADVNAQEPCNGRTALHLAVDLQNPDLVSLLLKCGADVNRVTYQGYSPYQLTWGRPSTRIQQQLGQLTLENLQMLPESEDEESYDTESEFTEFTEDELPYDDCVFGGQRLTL
Summary of the method: (§4)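 HUVECtert on gelatin-coated dishes pretreated with 2 μM agent or 0.1% DMSO, then TNFα 10 ng/mL; p-IKKα/β, p-IκBα and total IκBα immunoblotted at 5 or 15 min post-stimulation, actin loading control; means ± SD, n = 3, one-way ANOVA/Dunnett.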

[6] = species on record: Homo sapiens; test: Inhibition of de novo protein synthesis in HUVECtert at 2 to 5 uM after 30 mins by Click-iT OPP/Alexa fluor 488 picolyl azide reagent based flow cytometry; assay type: functional
Summary of the method: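 HUVECtert (1 × 10^6 cells in tubes) exposed 30 min to agent (2 or 5 μM; cycloheximide 1−35 μM) or vehicle, then 20 μM OPP 30 min; fixed, permeabilised, Alexa 488 click-labelled in Tris buffer pH 7.4; FL-1 flow cytometry relative to control; n = 3, one-way ANOVA/Dunnett.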

[7] = Effect on basal ICAM-1 expression level in HUVECtert at 0.5 to 10 uM incubated for 30 mins by flow cytometry; assay type: ADME; settings: human, 0.5 h
Summary of the method: (§5)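 Unstimulated HUVECtert treated with 0.5−10 μM test agent without TNFα; surface VCAM-1, ICAM-1 or E-selectin stained with FITC-labelled antibodies and read by flow cytometry.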

[8] = target: Transcription factor p65 (Homo sapiens) (UniProt Q04206); test: Inhibition of TNFalpha-stimulated NF-kappaB p65 nuclear translocation in HUVECtert nuclear extracts at 2 uM pretreated for 30 mins followed by TNFalpha stimulation measured after 1 hr by Western blot method
Sequence of Transcription factor p65 (Homo sapiens) (Q04206 whole entry): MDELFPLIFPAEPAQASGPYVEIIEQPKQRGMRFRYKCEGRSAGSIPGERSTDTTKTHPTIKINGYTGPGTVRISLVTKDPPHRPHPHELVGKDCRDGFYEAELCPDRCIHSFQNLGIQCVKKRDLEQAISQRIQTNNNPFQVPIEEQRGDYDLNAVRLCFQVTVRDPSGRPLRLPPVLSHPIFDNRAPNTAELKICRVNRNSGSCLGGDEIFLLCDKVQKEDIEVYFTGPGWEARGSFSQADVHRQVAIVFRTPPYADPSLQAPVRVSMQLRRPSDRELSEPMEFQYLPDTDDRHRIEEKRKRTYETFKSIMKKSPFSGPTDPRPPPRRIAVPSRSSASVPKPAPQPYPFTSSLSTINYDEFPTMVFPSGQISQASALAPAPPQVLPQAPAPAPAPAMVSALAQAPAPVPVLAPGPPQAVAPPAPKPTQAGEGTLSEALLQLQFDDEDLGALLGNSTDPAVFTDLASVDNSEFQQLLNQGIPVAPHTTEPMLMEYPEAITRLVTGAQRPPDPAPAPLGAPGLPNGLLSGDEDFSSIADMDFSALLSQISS
Summary of the method: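 Cells grown 48 h, pretreated 30 min with 2 μM or 0.1% DMSO, then TNFα 10 ng/mL for 1 h. Hypotonic NP40 lysis gave cytosol; nuclei extracted in 420 mM NaCl HEPES buffer pH 7.5. Nuclear p65 by Western blot, lamin loading control, tubulin/lamin verifying fractions; n = 3.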

[9] = species on record: Homo sapiens; test: Cytotoxicity against TNFalpha-stimulated HUVECtert assessed as reduction in cell viability incubated for 30 mins followed by TNFalpha stimulation measured after 17.5 hrs by resazurin dye based fluorescence assay; assay type: functional
Summary of the method: (§6)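 HUVECtert (passage ≤15) seeded on gelatin-coated wells, grown 48 h, then exposed to test agent or 0.1% DMSO vehicle, with or without TNFα; digitonin 100 μg/mL as positive control. After 18 h, supernatant removed, cells washed, then 2 h with 10 μg/mL resazurin in PBS; metabolic conversion read relative to vehicle.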

[10] = species on record: Homo sapiens; test: Reduction in cyclin D1 level in HUVECtert at 2 uM by Western blot analysis; assay type: functional; settings: TDE = time-dependent effect; summary of the method: as §3
[11] = target: T1, NF-kappa-B inhibitor alpha (Homo sapiens); test: Inhibition of IkappaBalpha phosphorylation level in TNFalpha-stimulated HUVECtert at 2 uM pretreated for 30 mins followed by TNFalpha stimulation measured after 5 to 15 mins by Western blot analysis; summary of the method: as §4
[12] = Effect on basal E-selectin expression level in HUVECtert at 0.5 to 10 uM incubated for 30 mins by flow cytometry; assay type: ADME; settings: human, 0.5 h; summary of the method: as §5
[13] = target: T2, Inhibitor of nuclear factor kappa-B kinase subunit beta (Homo sapiens) (UniProt O14920); test: Inhibition of IKKbeta phosphorylation level in TNFalpha-stimulated HUVECtert at 2 uM pretreated for 30 mins followed by TNFalpha stimulation measured after 5 to 15 mins by Western blot analysis; summary of the method: as §4
T2 sequence (whole entry): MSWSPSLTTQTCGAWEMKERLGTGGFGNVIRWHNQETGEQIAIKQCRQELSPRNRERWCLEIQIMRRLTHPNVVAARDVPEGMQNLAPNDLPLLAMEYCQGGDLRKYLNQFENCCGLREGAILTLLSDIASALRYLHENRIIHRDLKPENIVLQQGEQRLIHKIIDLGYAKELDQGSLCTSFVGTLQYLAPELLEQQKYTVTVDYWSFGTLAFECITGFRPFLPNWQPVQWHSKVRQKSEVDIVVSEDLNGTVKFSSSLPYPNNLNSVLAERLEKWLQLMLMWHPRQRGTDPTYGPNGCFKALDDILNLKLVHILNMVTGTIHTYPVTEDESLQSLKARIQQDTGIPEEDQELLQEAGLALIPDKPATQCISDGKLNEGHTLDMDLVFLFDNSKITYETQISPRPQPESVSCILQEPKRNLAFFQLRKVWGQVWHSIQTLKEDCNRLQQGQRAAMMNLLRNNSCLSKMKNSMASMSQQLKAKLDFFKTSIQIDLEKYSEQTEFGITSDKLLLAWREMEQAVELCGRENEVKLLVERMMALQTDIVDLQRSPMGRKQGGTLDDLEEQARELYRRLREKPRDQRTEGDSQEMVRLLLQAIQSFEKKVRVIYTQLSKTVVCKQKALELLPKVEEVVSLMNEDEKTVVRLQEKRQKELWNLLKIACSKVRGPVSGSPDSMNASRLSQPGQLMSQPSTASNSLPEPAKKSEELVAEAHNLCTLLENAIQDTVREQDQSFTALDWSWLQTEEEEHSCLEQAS

[14] = species on record: Homo sapiens; test: Inhibition of NF-kappaB in HUVECtert assessed as reduction in TNFalpha-induced E-selectin mRNA expression level at 0.5 to 5 uM pretreated for 30 mins followed by TNFalpha stimulation measured after 2 hrs by qRT-PCR analysis
[15] = species on record: Homo sapiens; test: Cytotoxicity against HUVECtert assessed as reduction in cell viability after 18 hrs by resazurin dye based fluorescence assay; assay type: functional; summary of the method: as §6

CC1=CC(=O)[C@@H](O)[C@@]2(C)[C@H]1CC(=O)[C@@]1(C)[C@H]3C(=O)O[C@H]([C@@H]3C)[C@H](O)[C@@H]12 [EURYCOMALACTONE]
inhibition [1]: Dose-dependent effect | IC50 [2]: 580 nM | inhibition [3]: inactive | Activity [4]: inactive | inhibition [5]: inactive | inhibition [6]: Active | Activity [7]: Non-Toxic | inhibition [8]: inactive | Activity [9]: inactive | Activity [10]: Tde | inhibition [11]: inactive | Activity [12]: Non-Toxic | inhibition [13]: inactive | inhibition [14]: inactive | Activity [15]: inactive
